# Hits are enriched below; roughly 2.1% of the tested compounds scored in any of these assays.
# PKA-R2B activ: PKA-R2B complex activation; 340,000 tested, 0.079% active; AID 504700; activation, % at 11.4 µM; PKA-R2B holoenzyme dissociation, Cy5-IP20 fluorescence polarization; R2B truncated from residue 108, S112A mutant; 0% DMSO only, 100% 113 µM cGMP;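 active = activation above a cutoff set at the mean over all compounds plus 3 SD, cut at about 18% in these data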;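 also: higher means more holoenzyme dissociation and a rise in polarization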
# SR-BI HDL uptake: blocks mouse SR-BI lipid uptake from DiI-HDL | Q61009 | ldlA[mSR-BI] CHO cells, DiI-HDL uptake fluorescence, 3 h | inhibition, % at 12.5 µM | 320,000 tested, 0.96% active | AID 488896;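 active = mean replicate inhibition of at least 70% and a set share of replicates each scoring 70 or more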;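 also: 0% = median of neutral control wells and 100% = median of positive control wells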
# CDK5 p35 inh: inhibitors of human CDK5/p35 kinase; Q00535+Q15078; Recombinant CDK5/p35, ADP-Glo luminescence, 60 min; inhibition, % at 10 µM; 330,000 tested, 0.01% active;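 active = highest replicate inhibition of at least 50% and at least 75% of replicates reaching 50%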;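 also: plate controls were DMSO neutral control for no effect and GW8510 at 10 µM for full effect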
# SR-BI uptake up: SR-BI HDL lipid transfer activation. CHO ldlA[mSR-BI] cells, DiI-HDL uptake fluorescence, 3 h; 100 = double the neutral-control signal. activation, % at 12.5 µM. 320,000 tested, 0.096% active;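 active = mean replicate activation of at least 60% and every replicate at or above 60%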;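 also: 0% = median plate neutral-control signal and 100% = twice that signal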
#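 Test system: SR-BI-overexpressing, LDLR-lacking CHO cells; Medium: Ham's F12 with 0.5% BSA, HEPES 25 mM, pH 7.4; Schedule: 3 h, 37 °C; Technique: bottom-read fluorescence, 550/595 nm.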
# PKA-R1A activ: activates the PKA-R1A holoenzyme complex. P00514+P68181. PKA-R1A dissociation, Cy5-IP20 fluorescence polarization; scaled: DMSO 0%, 113 µM cGMP 100%. activation, % at 11.4 µM. 340,000 tested, 0.083% active. AID 504707;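 active = percent activation above the mean of all tested compounds plus 3 SD, cut at about 19% in these data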;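 also: higher means more PKAc released from R1A so a rise in polarization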
# dFosB act-1: mouse delta FosB homodimer activation; purified delta FosB, TAMRA-CDK5 oligo fluorescence polarization; percent of positive-control signal above neutral wells; 340,000 tested, 0.99% active; P13346; activation, % at 25 µM; AID 493131;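 active = mean activation above about 17%, with every replicate also reaching it, limit read from the data, passing the limit was not always enough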
# Target sequence (P13346 whole entry, looked up): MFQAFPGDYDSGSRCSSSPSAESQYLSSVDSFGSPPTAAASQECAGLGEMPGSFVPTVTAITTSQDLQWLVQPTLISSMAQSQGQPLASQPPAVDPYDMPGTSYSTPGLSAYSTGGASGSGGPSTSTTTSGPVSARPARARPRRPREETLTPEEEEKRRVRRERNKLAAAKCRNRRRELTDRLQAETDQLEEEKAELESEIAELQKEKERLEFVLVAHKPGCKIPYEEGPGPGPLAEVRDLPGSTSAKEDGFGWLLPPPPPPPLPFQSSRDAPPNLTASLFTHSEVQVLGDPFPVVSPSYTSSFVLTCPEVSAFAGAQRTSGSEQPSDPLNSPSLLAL
# dFosB act-2: delta FosB (mouse) homodimer activation; shares compounds with dFosB act-1; purified delta FosB, TAMRA-CDK5 oligo fluorescence polarization; normalised: neutral wells 0, positive control 100; activation, % at 24.9 µM; 2,400 tested, under 10 active; AID 588690;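 active = highest replicate activation at or above 34% and every replicate reaching that threshold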;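 also: higher polarization means more probe DNA bound by delta FosB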
# An asterisk follows results filed as active; ? = inconclusive; · = no result shown.
SMILES,PKA-R2B activ,SR-BI HDL uptake,CDK5 p35 inh,SR-BI uptake up,PKA-R1A activ,dFosB act-1,dFosB act-2
O=C1CC(=C(c2ccccc2)c2ccccc2)C(=O)N1CCCN1CCN(c2cccc(Cl)c2)CC1,9,8,1,-8,1,-4,·
O=C(CCc1nc2ccccc2c(=O)[nH]1)NNC(=O)COc1ccccc1Cl,-11,-13,-2,13,2,56*,1
CCC(C)NC(=O)Cn1c(=O)n(-c2ccc(OC)cc2)c(=O)c2ccc(C(=O)NCc3ccc(C)cc3)cc21 (configuration not stated),-1,45,-1,-45,0,33*,5
CC(C)OCC(O)CN1CCN(CCN2C(=O)c3cccc4cccc(c34)C2=O)CC1 (configuration not stated),-12,-14,·,14,-6,?,·
Cc1ccc(NC(=O)CN2CCC(NC(=O)c3ccccc3F)CC2)cc1C,1,10,-2,-10,-10,-6,·
CCc1ccc(NC(=O)Cn2c(=O)c3cccn3c3ccccc32)cc1,7,-2,-3,2,1,32*,5
CN1CCN(C2=Nc3c(Cl)cc(Cl)c4cccc2c34)CC1,-12,13,1,-13,-16,20*,-1
O=C(CSc1nc(Nc2ccccc2)nc(N2CCOCC2)n1)NC1CCCCC1,-2,-6,-1,6,1,-8,·
Cc1cccc(-n2ncc3c(=O)[nH]c(SCC(=O)N4CC(=O)Nc5ccccc54)nc32)c1,0,-3,0,3,-8,47*,4
Cc1ccc(S(=O)(=O)Nc2cccc3c2O[C@H](CN(C)Cc2ccc(-c4ccccc4)cc2)[C@@H](C)CN([C@H](C)CO)C3=O)cc1,-5,9,0,-9,-8,9,·
CCOc1ccc(-n2nnnc2SCC(=O)Nc2ccc(NC(C)=O)cc2)cc1,-3,3,0,-3,7,19*,4
Cc1ccc(NC(=O)CSCC(=O)Nc2cc(S(=O)(=O)N3CCOCC3)ccc2OC(C)C)cc1,-17,-14,-3,14,-8,-5,·
COCCNC(=O)CSc1ccc(-c2nc3ccccc3[nH]2)cn1,4,·,2,·,9,-8,·
CC(C)C(=O)Nc1ccccc1-c1nc2ccccc2[nH]c1=O,1,-18,0,18,-5,4,·
COc1ccc(-c2cc3nc4ccccc4n3c(N)c2C#N)cc1,-8,·,0,·,-5,19*,6
O=C(Nc1ccc(-c2nc3ccccc3[nH]2)cc1)c1ccc(N2C(=O)CCC2=O)cc1,-3,-8,-1,8,-13,25*,3
O=C(N/N=C/c1sc(N2CCOCC2)nc1-c1ccccc1)c1ccc(O)cc1,-6,59,-1,-59,13,-20,·
O=C(Nc1ccc(Br)cc1)c1cc(-c2ccc3c(c2)OCO3)on1,-3,·,-2,·,-2,25*,0
CC(=O)c1c(C)oc2ccc(NS(=O)(=O)c3ccc(C)cc3)cc12,1,·,1,·,-3,-1,·
O=C(COC(=O)c1c2c(nc3ccccc13)/C(=C/c1cccc([N+](=O)[O-])c1)CCC2)NC1CCS(=O)(=O)C1 (configuration not stated),-12,18,0,-18,-8,-3,·
Cc1ccc(CNC(=O)CCCn2c(=O)c3ccccc3n(CC(=O)NC3CCCC3)c2=O)cc1,-2,8,-1,-8,-4,27*,-2
COC(=O)C(Cc1ccccc1)NC(=O)C(CC(C)C)NC(=O)OC(C)(C)C (configuration not stated),-18,-15,0,15,-7,-6,·
O=[N+]([O-])c1ccc(Nc2nc(N/N=C/c3cccc(F)c3)nc(N3CCCC3)n2)cc1,8,34,1,-34,-6,120*,3
Cc1ccc(CNC(=O)Cn2c(=O)n(-c3ccccc3)c(=O)c3sccc32)cc1,-2,-24,1,24,2,21*,-9
CC(C)(C)c1ccc(C(=O)NNC(=O)c2ccccc2Br)cc1,-2,-4,-1,4,-5,-1,·
SMILES,PKA-R2B activ,SR-BI HDL uptake,CDK5 p35 inh,SR-BI uptake up,PKA-R1A activ,dFosB act-1,dFosB act-2
O=C(Cn1cnc2ccccc2c1=O)Nc1nnc(SCc2ccc(Cl)cc2)s1,-5,-1,1,1,-6,25*,-5
COc1ccccc1NC(=O)NNC(=O)c1ccc(-c2ccccc2)cc1,6,-3,-4,3,2,-9,·
COc1ccc(Nc2nc(Nc3ccc(OC)cc3)nc(SC3=NCCS3)n2)cc1,3,35,0,-35,-14,37*,4
COc1cc(/C=C/C(=O)c2ccc3c(c2)OCO3)cc(OC)c1OC,-6,24,1,-24,-10,-1,·
COc1ccc(Cc2nc3ccc(C(=O)NC(C)c4cn(C)nc4C)cc3o2)cc1 (configuration not stated),-6,11,-4,-11,-7,-13,·
O=C(CN1C(=O)CSc2ccc(S(=O)(=O)N3CCOCC3)cc21)NCc1cccnc1,8,2,-5,-2,2,-11,·
Cc1ccc(Nc2nc(N)nc(CSc3nc4ccccc4s3)n2)cc1,-2,-13,-1,13,-9,53*,0
COc1ccccc1/C=C/C(=O)NC(=S)Nc1ccc(S(=O)(=O)N(C)c2ccccc2)cc1,-3,10,0,-10,4,24*,1
COc1ccc(S(=O)(=O)N(C)C[C@H]2Oc3c(NC(=O)Nc4ccccc4)cccc3C(=O)N([C@H](C)CO)C[C@@H]2C)cc1,-5,12,1,-12,-3,-27,·
COc1ccc(CNC(=O)CCNS(=O)(=O)c2cc(Br)cnc2N)cc1,5,5,1,-5,-5,-2,·
Cc1ccc(-c2cc(C(=O)Nc3cccnc3)[nH]n2)c(O)c1C,-9,·,-1,·,2,25*,3
Cc1ccsc1C(=O)NNC(=O)Nc1ccc(Cl)c(Cl)c1,-1,12,1,-12,6,25*,0
O=C(COC(=O)c1cccnc1Nc1ccccc1F)NCc1ccc2c(c1)OCO2,-8,17,1,-17,-4,55*,3
O=C(CSc1nnc(NC(=O)c2cccc(F)c2)s1)NC1CC1,-6,·,0,·,-8,1,·
COc1ccc(Br)cc1/C=N/NC(=O)c1cccnc1,10,33,0,-33,1,-31,·
